Measured values from paper PMC12808645 (Nature Communications, 2025).

Assays:
[1] = system: Nan-Iav(∆697-C); type: cell-based, Halyomorpha halys; settings: 1 mM Ca2+, Δ C-ter (Iav∆(697-986))
[2] = system: Nan-IavW701A; test: Whole-cell electrophysiology, Nan-IavW701A; type: cell-based, Halyomorpha halys; settings: 1 mM Ca2+
[3] = molecular target: stink bug Nan-Iav; set-up: species or system Halyomorpha halys; settings: read-out: [3H]-AP binding Kd
[4] = molecular target: Nan only, WT; test: [3H]-AP binding to Nan-only membranes, WT; set-up: species or system Halyomorpha halys; settings: read-out: [3H]-AP binding Kd
How it was run: (§1)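 Nan expressed in HEK293S GnTI- suspension cells (1–1.5 M/mL) by 3% (v/v) baculovirus, ~1 day at 37 °C then 48 h at 25 °C. Membranes were made by sonication and spun at 300 × g 10 min then 50,000 × g 2 h. Saturation binding used 60–100 µg membranes with [3H]-AP in pH 7.4 HEPES binding buffer (CaCl2, MgCl2, 0.0025% Tween-20), 3 h at room temperature. Samples were filtered on 0.1% PEI-treated filters, washed thrice with ice-cold buffer, and counted by scintillation. Nonspecific binding was set with 500-fold excess unlabeled AP.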

[5] = system: Nan only, Y172A; test: [3H]-AP binding to Nan-only membranes, Y172A; set-up: species or system Halyomorpha halys; settings: NanY172A
How it was run: as §1

[6] = molecular target: Nan only, Y177A; test: [3H]-AP binding to Nan-only membranes, Y177A; set-up: species or system Halyomorpha halys
How it was run: as §1

[7] = system: Nan-IavY325A; type: binding, Halyomorpha halys
[8] = system: Drosophila Nan-Iav; settings: cited from earlier work
[9] = system: stink bug Nan-Iav; type: binding, Halyomorpha halys

Question: For `[Ca+2]` [Ca^2+], which “% inhibition of inward current” value [1] is on record?
Answer: ~ 10%

Question: What about the “% inhibition of inward current” value [2] of the same molecule?
Answer: ~ 10%

Question: With `C[C@]1(COC(=O)C2CC2)[C@@H]2C[C@H](O)[C@@]3(C)Oc4cc(-c5cccnc5)oc(=O)c4[C@H](O)[C@@H]3[C@@]2(C)CC[C@@H]1OC(=O)C1CC1` [[^3H]-AP] as the molecule, how does the Kd [3] read?
Answer: 0.017 nM

Question: What about the Kd [4] of the same molecule?
Answer: 0.089 nM

Question: And the “higher [3H]-AP Kd compared to WT Nan” value [5]?
Answer: 7.5 fold

Question: What about the “[3H]-AP binding Kd” value [6] of the same molecule?
Answer: lacks measurable binding

Question: For `NC(=O)c1cccnc1` [NAM, nicotinamide], which “NAM binding (in words)” value [7] is on record?
Answer: eliminated NAM binding

Question: What about the EC50 [8] of the same molecule?
Answer: 14000 nM

Question: For `CC1=NNC(=O)N(/N=C/c2cccnc2)C1` [PM, pymetrozine], which “binding mode versus [3H]-AP” value [9] is on record?
Answer: competitive binding
